Converted amounts (≈) assume the structure as drawn. The source made the active and inactive calls. The rule behind the calls is not given here.
Experiments:
[1] = system: Staphylococcus simulans; assay: Antimicrobial activity against Staphylococcus simulans INCQS 00254 ATCC 27851 at 256 ug/ml after 24 hrs by microdilution assay; format: functional, organism-based
[2] = system: Pseudomonas aeruginosa; assay: Bactericidal activity against Pseudomonas aeruginosa INCQS 00099 ATCC 27853 at 256 ug/ml incubated for 24 hrs followed by transfer of microbial suspension to agar plates and measured after 24 hrs post transfer by resazurin dye-based colorimetric analysis; format: functional, organism-based
Method in brief: (§1)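 For MBC, 10 µL from each clear MIC well was plated on agar and incubated 24 h at 37°C. MBC is the minimum concentration inhibiting 99.9% of growth. […] Triplicate.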

[3] = system: Escherichia coli; assay: Bactericidal activity against Escherichia coli INCQS 00033 ATCC 25922 at 256 ug/ml incubated for 24 hrs followed by transfer of microbial suspension to agar plates and measured after 24 hrs post transfer by resazurin dye-based colorimetric analysis; format: functional, organism-based; details: ATCC 25922 INCQS 00033; method in brief: as §1
[4] = system: Pseudomonas aeruginosa; assay: Antimicrobial activity against Pseudomonas aeruginosa INCQS 00099 ATCC 27853 at 256 ug/ml after 24 hrs by microdilution assay; format: functional, organism-based
[5] = system: Staphylococcus aureus; assay: Antimicrobial activity against Staphylococcus aureus INCQS 00015 ATCC 25923 at 256 ug/ml after 24 hrs by microdilution assay; format: functional, organism-based
[6] = system: Escherichia coli; assay: Antimicrobial activity against Escherichia coli INCQS 00033 ATCC 25922 at 256 ug/ml after 24 hrs by microdilution assay; format: functional, organism-based; details: ATCC 25922 INCQS 00033
[7] = system: Staphylococcus aureus; assay: Antimicrobial activity against methicillin-resistant Staphylococcus aureus BMB9393 assessed as zone of inhibition at 5 mg/ml after 18 to 24 hrs by disc diffusion method; format: functional; details: read-out: IZ
[8] = system: Staphylococcus aureus; assay: Bactericidal activity against Staphylococcus aureus INCQS 00015 ATCC 25923 at 256 ug/ml incubated for 24 hrs followed by transfer of microbial suspension to agar plates and measured after 24 hrs post transfer by resazurin dye-based colorimetric analysis; format: functional, organism-based; method in brief: as §1
[9] = system: Pseudomonas aeruginosa; assay: Antimicrobial activity against Pseudomonas aeruginosa INCQS 00099 ATCC 27853 assessed as zone of inhibition at 5 mg/ml after 18 to 24 hrs by disc diffusion method; format: functional; details: read-out: IZ
[10] = system: Staphylococcus epidermidis; assay: Antimicrobial activity against Staphylococcus epidermidis INCQS 00016 ATCC 12228 assessed as zone of inhibition at 5 mg/ml after 18 to 24 hrs by disc diffusion method; format: functional; details: ATCC 12228 INCQS 00016, read-out: IZ
[11] = system: Escherichia coli; assay: Antimicrobial activity against Escherichia coli INCQS 00033 ATCC 25922 assessed as zone of inhibition at 5 mg/ml after 18 to 24 hrs by disc diffusion method; format: functional; details: ATCC 25922 INCQS 00033, read-out: IZ
[12] = system: Staphylococcus simulans; assay: Bactericidal activity against Staphylococcus simulans INCQS 00254 ATCC 27851 at 256 ug/ml incubated for 24 hrs followed by transfer of microbial suspension to agar plates and measured after 24 hrs post transfer by resazurin dye-based colorimetric analysis; format: functional, organism-based; method in brief: as §1
[13] = system: Staphylococcus simulans; assay: Antimicrobial activity against Staphylococcus simulans INCQS 00254 ATCC 27851 assessed as zone of inhibition at 5 mg/ml after 18 to 24 hrs by disc diffusion method; format: functional; details: read-out: IZ
[14] = system: Proteus mirabilis; assay: Antimicrobial activity against Proteus mirabilis INCQS 00095 ATCC 15290 assessed as zone of inhibition at 5 mg/ml after 18 to 24 hrs by disc diffusion method; format: functional; details: read-out: IZ
[15] = system: Klebsiella pneumoniae; assay: Antimicrobial activity against Klebsiella pneumoniae INCQS 00083 ATCC 4352 assessed as zone of inhibition at 5 mg/ml after 18 to 24 hrs by disc diffusion method; format: functional; details: read-out: IZ
[16] = system: Enterococcus faecalis; assay: Antimicrobial activity against Enterococcus faecalis INCQS 00234 ATCC 29212 assessed as zone of inhibition at 5 mg/ml after 18 to 24 hrs by disc diffusion method; format: functional; details: ATCC 29212 INCQS 00234, read-out: IZ
[17] = system: Staphylococcus epidermidis; assay: Bactericidal activity against Staphylococcus epidermidis INCQS 00016 ATCC 12228 incubated for 24 hrs followed by transfer of microbial suspension to agar plates and measured after 24 hrs post transfer by resazurin dye-based colorimetric analysis; format: functional; details: ATCC 12228 INCQS 00016, 24 h, read-out: MBC99.9; method in brief: as §1
[18] = system: Staphylococcus aureus; assay: Bactericidal activity against methicillin-resistant Staphylococcus aureus BMB9393 at 256 ug/ml incubated for 24 hrs followed by transfer of microbial suspension to agar plates and measured after 24 hrs post transfer by resazurin dye-based colorimetric analysis; format: functional, organism-based
Method in brief: (§2)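 From MIC wells with no visible growth, 10 µL is transferred to agar plates and incubated 24 h at 37°C. MBC is the minimum concentration inhibiting 99.9% of growth. […] Triplicate.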

[19] = system: Staphylococcus aureus; assay: Antimicrobial activity against Staphylococcus aureus INCQS 00015 ATCC 25923 assessed as zone of inhibition at 5 mg/ml after 18 to 24 hrs by disc diffusion method; format: functional; details: read-out: IZ
[20] = system: Staphylococcus epidermidis; assay: Ratio of MBC99.9 to MIC for Staphylococcus epidermidis INCQS 00016 ATCC 12228; format: functional, ATCC 12228 INCQS 00016
Method in brief: (§3)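 MBC/MIC ratio from the 24 h, 37°C microdilution MIC and the agar-plating MBC (99.9% growth inhibition). A ratio ≤2 was classed as bactericidal and ≥4 as bacteriostatic.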

[21] = system: Staphylococcus epidermidis; assay: Antimicrobial activity against Staphylococcus epidermidis INCQS 00016 ATCC 12228 after 24 hrs by microdilution assay; format: functional; details: ATCC 12228 INCQS 00016, 24 h
[22] = system: Staphylococcus aureus; assay: Antimicrobial activity against methicillin-resistant Staphylococcus aureus BMB9393 at 256 ug/ml after 24 hrs by microdilution assay; format: functional, organism-based
[23] = Hemolytic activity against human erythrocytes assessed as hemolysis at 200 ug/ml after 3 hrs by spectrophotometric analysis relative to control; format: ADME, cell-based, Erythrocyte; details: read-out: Activity
Method in brief: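 Erythrocytes collected in citrate tubes, washed three times with PBS pH 7.4 by centrifugation and resuspended in PBS. Incubated with compounds at 200 µg/mL for 3 h at 37°C. Released hemoglobin was read in the supernatant at 545 nm against 1% Triton X-100 (complete lysis) and 1% DMSO (negative control). Below 10% hemolysis was taken as hemocompatible. Three independent experiments.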

[24] = system: Staphylococcus simulans; assay: Ratio of MBC99.9 to MIC for Staphylococcus simulans INCQS 00254 ATCC 27851; format: functional; method in brief: as §3
[25] = system: Staphylococcus aureus; assay: Ratio of MBC99.9 to MIC for Staphylococcus aureus INCQS 00015 ATCC 25923; format: functional; method in brief: as §3
[26] = system: Staphylococcus simulans; assay: Antimicrobial activity against Staphylococcus simulans INCQS 00254 ATCC 27851 after 24 hrs by microdilution assay; format: functional; details: INCQS 00254 ATCC 27851, 24 h
[27] = system: Staphylococcus simulans; assay: Bactericidal activity against Staphylococcus simulans INCQS 00254 ATCC 27851 incubated for 24 hrs followed by transfer of microbial suspension to agar plates and measured after 24 hrs post transfer by resazurin dye-based colorimetric analysis; format: functional; details: INCQS 00254 ATCC 27851, 24 h, read-out: MBC99.9; method in brief: as §1
[28] = system: Staphylococcus aureus; assay: Bactericidal activity against Staphylococcus aureus INCQS 00015 ATCC 25923 incubated for 24 hrs followed by transfer of microbial suspension to agar plates and measured after 24 hrs post transfer by resazurin dye-based colorimetric analysis; format: functional; details: INCQS 00015 ATCC 25923, 24 h, read-out: MBC99.9; method in brief: as §2
[29] = system: Staphylococcus aureus; assay: Antimicrobial activity against Staphylococcus aureus INCQS 00015 ATCC 25923 after 24 hrs by microdilution assay; format: functional; details: INCQS 00015 ATCC 25923, 24 h

Row | Structure (SMILES) | Activity [1] | Activity [2] | Activity [3] | Activity [4] | Activity [6] | zone of inhibition at 5000 µg/mL [7] | zone of inhibition at 5000 µg/mL [9] | zone of inhibition at 5000 µg/mL [10] | zone of inhibition at 5000 µg/mL [11] | zone of inhibition at 5000 µg/mL [13] | zone of inhibition at 5000 µg/mL [14] | zone of inhibition at 5000 µg/mL [15] | zone of inhibition at 5000 µg/mL [16] | MBC [17] | Activity [18] | zone of inhibition at 5000 µg/mL [19] | Ratio [20] | MIC [21] | Activity [22] | hemolysis at 3 h, 200 ug/ml [23] | other results
1 | COC(=O)c1c(C)nc(C)c2c1C(=O)C(Br)=C(NC[C@H]1O[C@@H]3OC(C)(C)O[C@@H]3[C@H]1O)C2=O | inactive | inactive | inactive | inactive | inactive | 0 mm | 0 mm | 7 mm | 0 mm | 0 mm | 0 mm | 0 mm | 0 mm | 64 µg/mL (≈ 125 µM) | inactive | 0 mm | 1 | 64 µg/mL (≈ 125 µM) | inactive | < 10% | Activity [5]: inactive; Activity [8]: inactive; Activity [12]: inactive
2 | COC(=O)c1c(C)nc(C)c2c1C(=O)C(Cl)=C(NC[C@H]1O[C@@H]3OC(C)(C)O[C@@H]3[C@H]1O)C2=O | inactive | inactive | inactive | inactive | inactive | 0 mm | 0 mm | 8 mm | 0 mm | 0 mm | 0 mm | 0 mm | 0 mm | 32 µg/mL (≈ 68.5 µM) | inactive | 0 mm | 1 | 32 µg/mL (≈ 68.5 µM) | inactive | 10.1 to 14.4% | Activity [5]: inactive; Activity [8]: inactive; Activity [12]: inactive
3 | COC(=O)c1c(C)nc(C)c2c1C(=O)C=C(NC[C@H]1O[C@@H]3OC(C)(C)O[C@@H]3[C@H]3OC(C)(C)O[C@H]31)C2=O | inactive | inactive | inactive | inactive | inactive | 0 mm | 0 mm | 9 mm | 0 mm | 0 mm | 0 mm | 0 mm | 0 mm | 256 µg/mL (≈ 509 µM) | inactive | 0 mm | 1 | 256 µg/mL (≈ 509 µM) | inactive | < 10% | Activity [5]: inactive; Activity [8]: inactive; Activity [12]: inactive
4 | COC(=O)c1c(C)nc(C)c2c1C(=O)C=C(NC[C@H]1O[C@@H]3OC(C)(C)O[C@@H]3[C@H]1O)C2=O | inactive | inactive | inactive | inactive | inactive | 0 mm | 0 mm | 10 mm | 0 mm | 0 mm | 0 mm | 0 mm | 0 mm | 256 µg/mL (≈ 592 µM) | inactive | 0 mm | 1 | 256 µg/mL (≈ 592 µM) | inactive | < 10% | Activity [5]: inactive; Activity [8]: inactive; Activity [12]: inactive
5 | COC(=O)c1c(C)nc(C)c2c1C(=O)C(Cl)=C(N)C2=O |  | inactive | inactive | inactive | inactive | 12 mm | 0 mm | 18 mm | 0 mm | 16 mm | 0 mm | 0 mm | 0 mm | 32 µg/mL (≈ 109 µM) | inactive | 15 mm | 1 | 32 µg/mL (≈ 109 µM) | inactive | 10.1 to 14.4% | Ratio [24]: 1; Ratio [25]: 1; MIC [26]: 32 µg/mL (≈ 109 µM); MBC [27]: 32 µg/mL (≈ 109 µM); MBC [28]: 64 µg/mL (≈ 217 µM); MIC [29]: 64 µg/mL (≈ 217 µM)
6 | CN[C@H](CC(C)C)C(=O)N[C@H]1C(=O)N[C@@H](CC(N)=O)C(=O)N[C@H]2C(=O)N[C@H]3C(=O)N[C@H](C(=O)N[C@H](C(=O)O)c4cc(O)cc(O)c4-c4cc3ccc4O)[C@H](O)c3ccc(c(Cl)c3)Oc3cc2cc(c3O[C@@H]2O[C@H](CO)[C@@H](O)[C@H](O)[C@H]2O[C@H]2C[C@](C)(N)[C@H](O)[C@H](C)O2)Oc2ccc(cc2Cl)[C@H]1O [VANCOMYCIN] |  |  |  |  |  | 14 mm |  | 15 mm |  | 16 mm |  |  | 16 mm |  |  | 16 mm |  |  |  |  | MIC [26]: 2 µg/mL (≈ 1.38 µM)
